What was measured:
[1] = Interexperimental difference between the hypoxic and aerobic cytotoxicity using human adenocarcinoma HT-29 cell line; format: functional
HT-29 [2] = test: Interexperimental ratio of hypoxic TPZ C10 to hypoxic BTO C10 using human adenocarcinoma HT-29 cell line; format: functional
[3] = Concentration required to reduce plating efficiency to 10 percent of controls, under aerobic conditions in mouse SCCVII tumor cells.; format: functional, SCC-7
In short: (§1)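 SCCVII cells plated in glass dishes (2×10^5 to 1×10^6 per dish) 1–2 days ahead. Drug freshly dissolved, given in complete medium for 1 h at 37 °C with shaking. Hypoxia (<200 ppm O2) by repeated evacuation/flushing with 95% N2 + 5% CO2; aerobic controls flushed with 95% air + 5% CO2. Cells washed, trypsinized, replated. Crystal violet stain after 10–14 days, >50-cell colonies scored. C10 is the concentration giving 10% of control plating efficiency.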

[4] = Partition coefficient (logP); format: physicochemical; conditions: octanol/water
In short: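 Octanol/water partition at pH 7.4, measured by low-volume shake flask. Drug in both the octanol and buffer phases quantified by HPLC.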

[5] = Intraexperimental ratio of hypoxic TPZ C10 to hypoxic BTO C10 in mouse SCCVII tumor cells.; format: functional, SCC-7
In short: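 Computed within each experiment from the clonogenic SCCVII assay (1 h drug exposure, hypoxia <200 ppm O2 by gas evacuation/flushing, colony counting after 10–14 days). RHT = C10 of TPZ under hypoxia divided by C10 of the analogue under hypoxia.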

SCC-7 [6] = test: Inhibitory concentration against murine SCCVII cell line under aerobic condition; format: functional, cell-based; conditions: Mus musculus
In short: (§2)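 SRB proliferation assay in 96-well plates. SCCVII (200 cells) or HT-29 (1000 cells) seeded in αMEM + 10% FCS with glucose (17 mM final) and 100 μM 2'-deoxycytidine, then attached for 3 h. Cells exposed for 4 h at 37 °C to 2-fold serial dilutions in triplicate, either oxic (20% O2, 5% CO2) or in an anaerobic chamber (<0.001% O2). After washing, cells grew for 5 (oxic) or 6 (anoxic) days before SRB staining. IC50 values are the mean of three independent experiments.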

SCC-7 [7] = test: Interexperimental ratio of hypoxic TPZ C10 to hypoxic BTO C10 using murine SCCVII cell line; format: functional, Mus musculus
HT-29 [8] = test: Inhibitory concentration against human adenocarcinoma HT-29 cell line under aerobic condition; format: functional, cell-based; in short: as §2
[9] = Intraexperimental difference between the hypoxic and aerobic cytotoxicity in mouse SCCVII tumor cells; format: functional, SCC-7
In short: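 Clonogenic SCCVII survival after 1 h drug exposure at 37 °C, either hypoxic (<200 ppm O2, 95% N2/5% CO2) or aerobic (95% air/5% CO2). Colonies of >50 cells counted after 10–14 days. HCR = aerobic C10 / hypoxic C10, with both values from the same experiment.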

SCC-7 [10] = test: Inhibitory concentration against murine SCCVII cell line under hypoxic condition; format: functional, cell-based; conditions: Mus musculus; in short: as §2
[11] = Interexperimental difference between the hypoxic and aerobic cytotoxicity using murine SCCVII cell line; format: functional, SCC-7
[12] = Concentration required to reduce plating efficiency to 10 percent of controls, under hypoxic conditions in mouse SCCVII tumor cells.; format: functional, SCC-7; in short: as §1
HT-29 [13] = test: Inhibitory concentration against human adenocarcinoma HT-29 cell line under hypoxic condition; format: functional, cell-based; in short: as §2

## Nc1n[n+]([O-])c2cc(C(F)(F)F)ccc2[n+]1[O-]
[1]
  HCR: 35.7
HT-29 [2]
  RHT: 2.5
[3]
  C10: 305 µM
[4]
  logP: 0.81
[5]
  RHT: 1.1
SCC-7 [6]
  IC50: 23.9 µM
SCC-7 [7]
  RHT: 2.6
HT-29 [8]
  IC50: 79.1 µM
[9]
  HCR: 33.3
SCC-7 [10]
  IC50: 0.92 µM
[11]
  HCR: 27.7
[12]
  C10: 9.14 µM
HT-29 [13]
  IC50: 2.1 µM
